Measured values pooled from the literature.
Protocols differ between the studies behind these lines.
Target: Calcium/calmodulin-dependent protein kinase kinase 2 (CAMKK2, Homo sapiens, UniProt Q96RR4)

SMILES | test | setting | remaining binding
C[C@@H](c1ccc(-n2cnc3c(N)ncnc32)cc1)N1CCc2nn(C)c(Cc3ccccc3)c2C1=O | binding, competition with immobilised ligand | 0.1 µM | 94%
CNC(=O)[C@@H]1CC[C@@H](n2c(-c3ccc4cnccc4c3)nc3ccc(C(=O)NCc4cccc(C(N)=O)c4)cc32)C1 | binding, competition with immobilised ligand | 1 µM | 85%
CC1CCCN1c1nccc(-c2cnn3ncccc23)n1 (centres unmarked) | binding | 1 µM | 100%
CC(C)CC(=O)N1CCc2nc(-c3ccc(Br)cc3)nc(N(C)Cc3ccccc3)c2C1 | cell-free assay, competition with immobilised ligand | 0.1 µM | 100%
N[C@@H]1CCN(c2nccc(-c3cnn4ncccc34)n2)C1 | binding | 1 µM | 100%
COc1ncc2cc3ccccc3nc2c1C#N | cell-free assay, competition with immobilised ligand | 5 µM | 96%
CNC(=O)c1ccc(Nc2ncc(C(F)(F)F)c(NCc3nccnc3N(C)S(C)(=O)=O)n2)cc1 | cell-free assay, competition with immobilised ligand | 0.1 µM | 68%
c1cncc(-c2cccc(Nc3nccc(NC4CCCCC4)n3)c2)c1 | binding, competition with immobilised ligand | 10 µM | 69%
COc1ccnn2ncc(-c3ccnc(N(C)C)n3)c12 | binding | 1 µM | 80%
C[C@H](c1ccc(F)cc1)N(Cc1cccc(C(=O)O)c1)C(=O)c1cnc2ccccc2c1 | cell-free assay, competition with immobilised ligand | 1 µM | 95%
c1cnn2ncc(-c3ccnc(N4CCC45COC5)n3)c2c1 | binding | 1 µM | 80%
COc1cccc(CNC(=O)c2nc3scc(COCc4ccc(C(=O)O)cc4)c3c(=O)[nH]2)c1 | cell-free assay, competition with immobilised ligand | 1 µM | 100%
O=C(NCC1CCOCC1)c1n[nH]cc1NC(=O)c1c(F)cccc1F | binding, competition with immobilised ligand | 1 µM | 68%
CO[C@@H](C)c1c(Nc2ccc([C@H](N(C)C(=O)C3CCS(=O)(=O)CC3)C(F)(F)F)cc2)cnc2cc(Cl)nn12 | cell-free assay, competition with immobilised ligand | 1 µM | 80%
C[C@@H]1CCN(c2nccc(-c3cnn4ncccc34)n2)C1 | binding | 1 µM | 72%
O=C(c1ccc(Nc2ncc(Cl)c(-c3ccc(Cl)s3)n2)cc1)N1CCC(N2CCCC2)CC1 | binding, competition with immobilised ligand | 1 µM | 65%
Cc1cnn2ncc(-c3ccnc(N(C)C)n3)c2c1 | binding | 1 µM | 63%
O=C(O)[C@@H]1[C@@H](Cn2nnc3ccccc3c2=O)CC[C@H]1C(=O)c1ccc(OCCC2CCOCC2)cc1 | cell-free assay, competition with immobilised ligand | 1 µM | 100%
O=C(c1ccc(Nc2nccc(-c3cc4ccccc4s3)n2)cc1)N1CCC(N2CCCC2)CC1 | binding, competition with immobilised ligand | 1 µM | 82%
CCN1CCN(Cc2ccc(C(=O)Nc3ccc(C)c(Oc4ccc5c(c4)CC(=O)N5)c3)cc2C(F)(F)F)CC1 | binding, competition with immobilised ligand | 1 µM | 96%
